Test results: ChEMBL document CHEMBL3112554, “Discovery of simplified N²-substituted pyrazolo[3,4-d]pyrimidine derivatives as novel adenosine receptor antagonists: efficient synthetic approaches, biological evaluations and molecular docking studies” (Bioorg Med Chem, 2014)

How the values were obtained:
[1] = target: Adenosine receptors; A1 & A3 (Homo sapiens) (UniProt P30542+P0DMS8); assay: Selectivity ratio of Ki for human adenosine A1 receptor to Ki for human adenosine A3 receptor
In short: (§1)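 Ratios of Ki values from displacement assays in CHO cells (3 h, room temperature). The hA1 Ki ([3H]CCPA) or the hA2A Ki ([3H]NECA) was divided by the hA3 Ki ([3H]HEMADO). Each Ki is a geometric mean of n = 3–6.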

Homo sapiens [2] = species on record: Homo sapiens; assay: Selectivity ratio of Ki for human adenosine A2A receptor to Ki for human adenosine A3 receptor; in short: as §1
Adenosine receptor A3 = target: T1, Adenosine receptor A3 (Homo sapiens, UniProt P0DMS8); assay: Displacement of [3H]-HEMADO from human adenosine A3 receptor expressed in CHO cells after 3 hrs by topcount scintillation counting analysis; format: cell-based
T1 sequence (P0DMS8 whole entry): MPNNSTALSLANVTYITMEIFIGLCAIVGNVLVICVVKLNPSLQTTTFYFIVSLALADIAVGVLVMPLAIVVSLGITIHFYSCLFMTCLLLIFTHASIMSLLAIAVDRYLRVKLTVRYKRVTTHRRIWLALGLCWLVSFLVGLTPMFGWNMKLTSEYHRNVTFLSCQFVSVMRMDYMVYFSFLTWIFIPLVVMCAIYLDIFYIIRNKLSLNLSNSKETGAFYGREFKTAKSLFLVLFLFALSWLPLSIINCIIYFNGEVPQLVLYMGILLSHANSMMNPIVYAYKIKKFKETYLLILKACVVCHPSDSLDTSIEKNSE
In short: (§2)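 Radioligand binding to membranes from CHO cells expressing the human receptor, run for 3 h at room temperature. Radioligands were [3H]CCPA for hA1, [3H]NECA for hA2A and [3H]HEMADO for hA3. Nonspecific binding was defined with 1 mM theophylline (hA1) or 100 µM R-PIA (hA2A, hA3). Bound ligand was separated by GF/B filtration and counted. Ki came from nonlinear fitting of competition curves using Cheng-Prusoff, as geometric means of n = 3–6 with 95% CI.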

Adenosine receptor A2b = target: T2, Adenosine receptor A2b (Homo sapiens, UniProt P29275); assay: Antagonist activity at human adenosine A2B receptor expressed in CHO cells assessed as inhibition of NECA-induced adenylyl cyclase activity after 20 mins in presence of [alpha-32P]ATP; format: functional, cell-based
T2 sequence (P29275 whole entry): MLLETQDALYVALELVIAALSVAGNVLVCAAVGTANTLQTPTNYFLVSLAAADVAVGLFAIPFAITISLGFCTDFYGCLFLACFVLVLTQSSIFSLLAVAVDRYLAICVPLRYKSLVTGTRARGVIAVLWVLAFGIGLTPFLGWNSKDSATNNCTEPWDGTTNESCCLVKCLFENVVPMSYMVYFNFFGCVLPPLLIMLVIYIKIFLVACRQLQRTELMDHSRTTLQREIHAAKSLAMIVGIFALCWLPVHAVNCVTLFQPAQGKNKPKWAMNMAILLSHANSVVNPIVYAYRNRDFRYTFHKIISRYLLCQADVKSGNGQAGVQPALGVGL
In short: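 Membranes from CHO cells transfected with the human A2B receptor were incubated for 20 min with 100 nM NECA, 150,000 cpm [α-32P]ATP and test compound at several concentrations. The incubation mixture contained no EGTA and no NaCl. Ki was derived from concentration-dependent inhibition of NECA-stimulated adenylyl cyclase activity (n = 3–6).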

Adenosine receptor A2a = Adenosine receptor A2a (Homo sapiens, UniProt P29274); assay: Displacement of [3H]-NECA from human adenosine A2A receptor expressed in CHO cells after 3 hrs by topcount scintillation counting analysis; format: cell-based; in short: as §2
Adenosine receptor A1 = target: T3, Adenosine receptor A1 (Homo sapiens, UniProt P30542); assay: Displacement of [3H]-CCPA from human adenosine A1 receptor expressed in CHO cells after 3 hrs by topcount scintillation counting analysis; format: cell-based; in short: as §2
T3 sequence (P30542 whole entry): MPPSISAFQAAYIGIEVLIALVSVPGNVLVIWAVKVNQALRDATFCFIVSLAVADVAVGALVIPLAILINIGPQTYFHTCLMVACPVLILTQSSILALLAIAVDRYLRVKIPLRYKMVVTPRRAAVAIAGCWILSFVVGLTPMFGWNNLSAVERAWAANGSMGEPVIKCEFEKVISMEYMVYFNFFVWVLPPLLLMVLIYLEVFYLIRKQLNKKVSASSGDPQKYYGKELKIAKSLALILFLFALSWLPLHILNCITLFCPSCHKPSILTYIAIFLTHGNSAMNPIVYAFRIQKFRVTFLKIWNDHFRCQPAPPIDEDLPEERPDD

Homo sapiens [3] = species on record: Homo sapiens; assay: Selectivity ratio of Ki for human adenosine A1 receptor to Ki for human adenosine A2A receptor
Homo sapiens [4] = species on record: Homo sapiens; assay: Selectivity ratio of Ki for human adenosine A3 receptor to Ki for human adenosine A2A receptor

Chain of Adenosine receptor A2a (P29274 whole entry): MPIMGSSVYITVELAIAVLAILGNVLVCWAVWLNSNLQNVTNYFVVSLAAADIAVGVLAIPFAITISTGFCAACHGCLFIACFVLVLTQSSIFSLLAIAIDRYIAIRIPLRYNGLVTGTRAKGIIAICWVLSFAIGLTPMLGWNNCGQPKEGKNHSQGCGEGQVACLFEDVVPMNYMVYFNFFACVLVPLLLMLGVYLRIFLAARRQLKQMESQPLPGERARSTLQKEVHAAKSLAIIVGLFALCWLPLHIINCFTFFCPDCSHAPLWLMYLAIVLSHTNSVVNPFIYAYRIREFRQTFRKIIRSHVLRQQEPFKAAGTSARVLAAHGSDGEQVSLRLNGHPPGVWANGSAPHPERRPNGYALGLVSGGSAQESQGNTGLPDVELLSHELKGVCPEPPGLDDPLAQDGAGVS

Row | Compound | Ratio Ki [1] | Ratio Ki (Homo sapiens [2]) | Ki (Adenosine receptor A3) | Ki (Adenosine receptor A2b) | Ki (Adenosine receptor A2a) | Ki (Adenosine receptor A1) | Ratio Ki (Homo sapiens [3]) | Ratio Ki (Homo sapiens [4])
1 | Cc1ccc(C(=O)Nc2nc(Cl)c3cn(C)nc3n2)cc1 | > 7.4 | 0.8 | 13.5 µM | > 20 µM | 12 µM | > 100 µM |  | 
2 | CC(C)(C)Cn1cc2c(Cl)nc(N(C(=O)c3ccccc3)C(=O)c3ccccc3)nc2n1 | > 15.3 | > 15.3 | 6.5 µM | > 20 µM | > 100 µM | > 100 µM |  | 
3 | CC(C)n1cc2c(Cl)nc(N(C(=O)c3ccccc3)C(=O)c3ccccc3)nc2n1 | 1.1 | 0.1 | 6.7 µM | > 20 µM | 0.8 µM | 7.9 µM | 9.9 | 8
4 | CC(C)n1cc2c(Cl)nc(NC(=O)c3ccccc3)nc2n1 | 1.5 | 0.3 | 12.8 µM | > 20 µM | 4.6 µM | 19.6 µM |  | 
5 | Cn1cc2c(Cl)nc(NC(=O)c3ccc(C(F)(F)F)cc3)nc2n1 | > 2.9 | 0.7 | 33.5 µM | > 20 µM | 25.6 µM | > 100 µM |  | 
6 | CCOC(=O)c1nc(NC(=O)c2ccc(C(F)(F)F)cc2)nc2nn(CC(C)(C)C)cc12 | > 77 | > 77 | 1.3 µM | > 20 µM | > 100 µM | > 100 µM |  | 
7 | Cn1cc2c(Cl)nc(NC(=O)Cc3ccccc3)nc2n1 | 2.4 | 4.5 | 6.6 µM | > 20 µM | 29.9 µM | 16.3 µM |  | 
8 | O=C(Nc1nc(Cl)c2cn(CCc3ccccc3)nc2n1)c1ccccc1 | 0.4 | 0.3 | 8.6 µM | > 20 µM | 3.1 µM | 3.8 µM |  | 
9 | Cc1ccc(C(=O)Nc2nc(Cl)c3cn(CC(C)(C)C)nc3n2)cc1 | 2.2 | 0.4 | 5 µM | > 10 µM | 2.1 µM | 11.1 µM |  | 
10 | Cn1cc2c(Cl)nc(N)nc2n1 |  | > 0.09 | > 100 µM | > 20 µM | 9.1 µM | 29.7 µM |  | 
11 | CC(C)n1cc2c(Cl)nc(NC(=O)c3ccc(C(F)(F)F)cc3)nc2n1 | 1.3 | 0.2 | 10.3 µM | > 20 µM | 2.7 µM | 13.8 µM |  | 
12 | CC(C)(C)Cn1cc2c(Cl)nc(NC(=O)Cc3ccccc3)nc2n1 | 2.9 | 2.1 | 10.9 µM | > 20 µM | 23.6 µM | 31.9 µM |  | 
13 | O=C(Nc1nc(Cl)c2cn(CCc3ccccc3)nc2n1)c1ccc(C(F)(F)F)cc1 | > 21.4 | 5.8 | 2.8 µM | > 20 µM | 16.4 µM | > 60 µM |  | 
14 | CC(C)(C)Cn1cc2c(Cl)nc(N)nc2n1 |  | > 0.6 | > 60 µM | > 10 µM | 4.1 µM | 12 µM |  | 
15 | CC(C)n1cc2c(Cl)nc(N)nc2n1 |  | 0.03 | > 100 µM | > 10 µM | 3.3 µM | 9 µM |  | 
16 | Cn1cc2c(Cl)nc(NC(=O)c3ccc(F)cc3)nc2n1 | > 3.1 | 0.6 | 31.9 µM | > 20 µM | 20.5 µM | > 100 µM |  | 
17 | O=C(Cc1ccccc1)Nc1nc(Cl)c2cn(CCc3ccccc3)nc2n1 | 0.5 | 0.7 | 11.4 µM | > 20 µM | 8.6 µM | 6.5 µM |  | 
18 | CC(C)(C)Cn1cc2c(Cl)nc(NC(=O)c3ccc(F)cc3)nc2n1 | 2.7 | 0.3 | 5.9 µM | > 10 µM | 2.2 µM | 16.5 µM |  | 
19 | Cn1cc2c(Cl)nc(N(C(=O)c3ccccc3)C(=O)c3ccccc3)nc2n1 | > 8.4 | 2.4 | 7.1 µM | > 20 µM | 17.5 µM | > 60 µM |  | 
20 | CC(C)(C)Cn1cc2c(Cl)nc(NC(=O)c3ccc(C(F)(F)F)cc3)nc2n1 | > 15 | > 15 | 6.6 µM | > 20 µM | > 100 µM | > 100 µM |  | 
21 | Cn1cc2c(Cl)nc(NC(=O)c3ccccc3)nc2n1 | > 4.2 | 1 | 23.6 µM | > 20 µM | 24.2 µM | > 100 µM |  | 
22 | Nc1nc(Cl)c2cn(CCc3ccccc3)nc2n1 |  | > 0.03 | > 100 µM | > 20 µM | 3.7 µM | 4.3 µM |  | 
23 | CCOC(=O)c1nc(NC(=O)c2ccc(C)cc2)nc2nn(CC(C)(C)C)cc12 | > 111 | > 111 | 0.9 µM | > 20 µM | > 100 µM | > 100 µM |  | 
24 | O=C(Nc1nc(Cl)c2cn(CCc3ccccc3)nc2n1)c1ccc(F)cc1 | 0.02 | 0.02 | > 100 µM | > 20 µM | 2.06 µM | 2.7 µM |  | > 50
25 | Cc1ccc(C(=O)Nc2nc(Cl)c3cn(CCc4ccccc4)nc3n2)cc1 | 7.2 | 6.6 | 1.5 µM | > 20 µM | 9.9 µM | 10.8 µM |  | 
26 | CC(C)n1cc2c(Cl)nc(NC(=O)c3ccc(F)cc3)nc2n1 |  | > 0.02 | > 60 µM | > 20 µM | 1.6 µM | 3.4 µM |  | > 37
27 | O=C(c1ccccc1)N(C(=O)c1ccccc1)c1nc(Cl)c2cn(CCc3ccccc3)nc2n1 | > 34.5 | 2 | 2.9 µM | > 20 µM | 5.4 µM | > 100 µM |  | 
28 | CC(C)(C)Cn1cc2c(Cl)nc(NC(=O)c3ccccc3)nc2n1 | 0.3 | 0.1 | 30.3 µM | ≥ 10 µM | 3.5 µM | 11 µM |  | 
29 | CC(C)n1cc2c(Cl)nc(NC(=O)Cc3ccccc3)nc2n1 | 0.07 | 0.17 | 27.1 µM | > 10 µM | 4.7 µM | 1.9 µM |  | 
30 | Cc1ccc(C(=O)Nc2nc(Cl)c3cn(C(C)C)nc3n2)cc1 |  | 0.01 | > 100 µM | > 20 µM | 1.1 µM | 4.1 µM |  | 91
